Experimental data reported in paper PMC3124385 (Clinical pharmacology and therapeutics, 2011).
Like-named read-outs stand apart in the source and are kept apart here. Starred links: 1 amine or outer side, 2 acyl side, 3 side chain; linkers in the order of their positions; H or OH if unused. Positions of bridges follow the written chain, without caps; N, C: chain ends. Non-standard residues stand in square brackets, D forms with d. Residues, ends and D or L forms follow the SMILES beside them. *: point of attachment. pTerphenylCO(4''-OnC5H11) = CCCCCOc1ccc(-c2ccc(-c3ccc(C(=O)*)cc3)cc2)cc1; Orn(4R-OH,5R-OH) = O=C([C@H](C[C@@H](O)[C@@H](O)N[*:3])N[*:1])[*:2]; hTyr(3S-OH,4S-OH) = N[C@H](C(=O)O)[C@H](O)[C@@H](O)c1ccc(O)cc1; Pro(3S-OH,4S-Me) = C[C@H]1CN[C@H](C(=O)O)[C@H]1O; Hyp = O=C(O)[C@@H]1C[C@@H](O)CN1

Assays:
[1] = ref [10], cited from earlier work
[2] = assay type: in vivo, human; conditions: for C24 LD, trough (24 h) concentration after the loading dose / Cmax LD, maximum concentration after loading dose: after 3 mg/kg IV loading dose, day 1, plasma LC-MS/MS
Procedure, shortened: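 IV infusion over 60 min (≤1.1 mg/min): 3 mg/kg loading dose day 1, then 1.5 mg/kg daily up to day 5. Infants got a 20% alcohol-based form and neonates an alcohol-free water-for-injection form. Venous plasma drawn day 1 (predose, end-infusion, 20–24 h) and days 3–5 (predose to 18–24 h), kept at −80°C, assayed by LC-MS/MS (0.05–20.0 μg/ml). Noncompartmental analysis of doses 3–5; AUC by linear trapezoidal rule; CL = dose/AUC.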

[3] = ref [12], cited from earlier work
[4] = system: cytochrome P450 enzymatic system; conditions: ref [10]; cited from earlier work
[5] = Safety: adverse events and clinical laboratory tests in infants and neonates; assay type: in vivo, human

Q: Which results are given for CCCCCOc1ccc(-c2ccc(-c3ccc(C(=O)N[C@H]4C[C@@H](O)[C@@H](O)NC(=O)[C@@H]5[C@@H](O)[C@@H](C)CN5C(=O)[C@H]([C@@H](C)O)NC(=O)[C@H]([C@H](O)[C@@H](O)c5ccc(O)cc5)NC(=O)[C@@H]5C[C@@H](O)CN5C(=O)[C@H]([C@@H](C)O)NC4=O)cc3)cc2)cc1 [anidulafungin, Anidulafungin] ({pTerphenylCO(4''-OnC5H11)}-[Orn(4R-OH,5R-OH)]T[Hyp][hTyr(3S-OH,4S-OH)]T[Pro(3S-OH,4S-Me)]; lactam 1-C)?
A: hepatic metabolism [1, 11]: lacks significant hepatic metabolism; degradation in the blood [1]: undergoes chemical degradation in the blood; renal clearance [1]: not renally cleared; drug accumulation after multiple anidulafungin doses ([2]; comparing trough concentrations after the loading dose and those obtained after multiple doses): not apparent; Cmax ([2]; human, plasma, iv, 1.5 mg/kg): 4200 ng/mL; Cmax ([2]; human, plasma, iv, 3 mg/kg): 5000 ng/mL; level at 24 h ([2]; human, plasma, iv, 3 mg/kg): 2100 ng/mL; trend in weight-adjusted clearance (CLss) with changes in postmenstrual age ([2]; scatter plot, Figure 3, neonates and infants): No trend was observed; C24 LD, trough (24 h) concentration after the loading dose ([2]; subject 4, neonate): 2.1 µg/mL; Cmax LD, maximum concentration after loading dose ([2]; subject 4, neonate): 4000 ng/mL; C24 LD, trough (24 h) concentration after the loading dose ([2]; subject 6, neonate): 3.2 µg/mL; Cmax LD, maximum concentration after loading dose ([2]; subject 6, neonate): 5900 ng/mL; C24 LD, trough (24 h) concentration after the loading dose ([2]; subject 8, neonate): 1.9 µg/mL; Cmax LD, maximum concentration after loading dose ([2]; subject 8, neonate): 4900 ng/mL; C24 LD, trough (24 h) concentration after the loading dose ([2]; subject 9, infant): 2.3 µg/mL; Cmax LD, maximum concentration after loading dose ([2]; subject 9, infant): 7100 ng/mL; C24 LD, trough (24 h) concentration after the loading dose ([2]; subject 10, infant): 2.4 µg/mL; Cmax LD, maximum concentration after loading dose ([2]; subject 10, infant): 5000 ng/mL; C24 LD, trough (24 h) concentration after the loading dose ([2]; subject 11, infant): 1.9 µg/mL; Cmax LD, maximum concentration after loading dose ([2]; subject 11, infant): 6800 ng/mL; AUCss of older children and adults ([3]; older children (1.5 mg/kg/day) and adults (100 mg/day)): 100000 ng·h/mL; half life in other pediatric patients ([3]; other pediatric patients): 20 to 24 h; metabolism by the cytochrome P450 enzymatic system [4]: not metabolized by the cytochrome P450 enzymatic system; subjects who experienced at least one adverse event ([5]; eight out of 15 subjects, neonates and infants): 53%; maximum bilirubin level during study drug administration ([5]; other infant with worsening hyperbilirubinemia, baseline 9.1 mg/dL): 10.4 mg/dL
